Assay results taken from EPA's CvTdb concentration-time database.

How the values were obtained:
Rat [1] = assay: concentration in plasma after dosing; conditions: dosed: 2-Hydroxy-4-methoxybenzophenone, 500 mg/kg, oral, Female, F344
Rat [2] = assay: concentration in plasma after dosing; conditions: 0.5 h; dosed: Nitrite; 20 mg/kg; iv; Male; F344
Rat [3] = assay: concentration in plasma after dosing; conditions: 2 min; dosed: Nitrite; 20 mg/kg; iv; Male; F344
Rat [4] = assay: concentration in liver after dosing; conditions: 6 h; dosed: Fluorotelomer alcohol 8+2; 24 mg/kg; oral; Male; Harlan Sprague Dawley
Rat [5] = assay: concentration in liver after dosing; conditions: 3 h; dosed: Fluorotelomer alcohol 8+2; 80 mg/kg; oral; Female; Harlan Sprague Dawley
Rat [6] = assay: concentration in plasma after dosing; conditions: dosed: 678-39-7, 40 mg/kg, iv, Female, Harlan Sprague-Dawley
Rat [7] = assay: concentration in kidney after dosing; conditions: 12 h; dosed: Perfluorooctanoic acid; 80 mg/kg; oral; Female; Harlan Sprague Dawley
Rat [8] = assay: concentration in brain after dosing; conditions: 192 h; dosed: Perfluorooctanoic acid; 12 mg/kg; oral; Male; Harlan Sprague Dawley
Rat [9] = assay: concentration in kidney after dosing; conditions: 0.5 h; dosed: Fluorotelomer alcohol 8+2; 80 mg/kg; oral; Female; Harlan Sprague Dawley
Rat [10] = assay: concentration in kidney after dosing; conditions: 12 h; dosed: Fluorotelomer alcohol 8+2; 80 mg/kg; oral; Female; Harlan Sprague Dawley
Rat [11] = assay: concentration in kidney after dosing; conditions: 6 h; dosed: Fluorotelomer alcohol 8+2; 24 mg/kg; oral; Male; Harlan Sprague Dawley
Rat [12] = assay: concentration in plasma after dosing; conditions: dosed: Potassium Perfluorobutane Sulfonate, 4 mg/kg, iv, Male, F344
Rat [13] = assay: concentration in plasma after dosing; conditions: dosed: Potassium Perfluorobutane Sulfonate, 4 mg/kg, oral, Male, Harlan Sprague Dawley
Rat [14] = assay: concentration in plasma after dosing; conditions: dosed: Potassium Perfluorobutane Sulfonate, 20 mg/kg, oral, Male, Harlan Sprague Dawley
Rat [15] = assay: concentration in plasma after dosing; conditions: dosed: Potassium Perfluorobutane Sulfonate, 4 mg/kg, iv, Male, F344; remark: listed apart in the source
rat [16] = assay: concentration in blood after dosing (ugEq/g tissue); conditions: dosed: benzo[a]pyrene, iv, male, Wistar
human = assay: amount in urine after dosing (umol)
In short: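 Points were largely digitised from plot screenshots with WebPlotDigitizer or otherwise copied from tables, and they remain in the units each source reported. They come from published in vivo toxicokinetic studies and two structured collections. Sampling and analytical methods follow each source and were often not reported.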

COc1ccc(C(=O)c2ccccc2)c(O)c1 [2-Hydroxy-4-methoxybenzophenone]
Rat [1]
Conditions	concentration in plasma [ng/mL]
2.5 min	47.3
4 h	240

O=N[O-] [Nitrite]
Conditions	concentration in plasma [ng/mL]
Rat [2]	8100
Rat [3]	15100

O=C(O)C(F)(F)C(F)(F)C(F)(F)C(F)(F)C(F)(F)C(F)(F)C(F)(F)F [Perfluorooctanoic acid]
Conditions	concentration in brain [ng/g]	concentration in kidney [ng/g]	concentration in liver [ng/g]
Rat [4]	–	–	1350
Rat [5]	–	–	2170
Rat [7]	–	67800	–
Rat [8]	543	–	–
Rat [9]	–	360	–
Rat [10]	–	711	–
Rat [11]	–	381	–

Rat [6]
Conditions	concentration in plasma [ng/mL]
0.75 h	1470
12 h	372

O=S(=O)([O-])C(F)(F)C(F)(F)C(F)(F)C(F)(F)F.[K+] [Potassium Perfluorobutane Sulfonate]
Conditions	concentration in plasma [ng/mL]
Rat [12], 3 h	305
Rat [12], 5 min	26400
Rat [13], 0.75 h	13400
Rat [13], 12 h	4960
Rat [14], 5 min	1130
Rat [14], 9 h	13200
Rat [15], 0.75 h	21100
Rat [15], 24 h	171

c1ccc2c(c1)cc1ccc3cccc4ccc2c1c34 [benzo[a]pyrene]
concentration in blood, rat [16]
Conditions	2 mg/kg	6 mg/kg	15 mg/kg
0.5 h	0.66	2.42	13.8
0.75 h	0.47	1.99	10.6
1 h	0.42	1.72	8.52
1.5 h	0.17	0.5	7.16
2 h	0.35	0.14	3.93
3 h	–	0.03	1.86
4 h	–	–	0.19
5 h	–	0.01	0.09
5 min	2.64	4.66	28.8
6 h	–	–	0.05
8 h	–	–	0.02
10 min	1.85	5	29.8
20 min	1.2	3.78	15.9
24 h	–	–	0.015
32 h	–	–	0.002

CC(C)(C)O [tert-butyl alcohol]
amount in urine, human, inhalation, duration: 4 hr
Conditions	dosed: ethyl tert-butyl ether	dosed: methyl tert-butyl ether
0 h, 4.5 ppm	–	0.221
0 h, 40.6 ppm	2.39	–
0.1079 h, 38.7 ppm	–	6.16
2 s, 4.5 ppm	0.655	–
5.895 h, 40.6 ppm	5.98	–
5.968 h, 4.5 ppm	1.15	–
6.052 h, 4.5 ppm	–	0.993
6.07 h, 38.7 ppm	–	7.53
11.89 h, 40.6 ppm	5.18	–
11.9 h, 4.5 ppm	–	0.993
11.92 h, 38.7 ppm	–	6.16
12.14 h, 4.5 ppm	0.764	–
17.89 h, 40.6 ppm	3.59	–
18.05 h, 4.5 ppm	0.545	0.221
18.09 h, 38.7 ppm	–	4.11
23.89 h, 40.6 ppm	1.59	–
23.9 h, 4.5 ppm	–	0.221
23.95 h, 38.7 ppm	–	2.74
24.02 h, 4.5 ppm	0.545	–
29.89 h, 40.6 ppm	1.39	–
30.05 h, 4.5 ppm	–	0.221
30.12 h, 38.7 ppm	–	4.11
30.19 h, 4.5 ppm	0.273	–
35.9 h, 4.5 ppm	–	0.11
35.97 h, 38.7 ppm	–	2.74
36.11 h, 40.6 ppm	0.598	–
42.11 h, 40.6 ppm	0.598	–
42.14 h, 38.7 ppm	–	0.685
48.11 h, 40.6 ppm	0.797	–
48.29 h, 4.5 ppm	0.0545	–
54.17 h, 38.7 ppm	–	0.685
71.95 h, 38.7 ppm	–	0.685
72.05 h, 40.6 ppm	0.199	–

human, dosed: methyl tert-butyl ether, oral
Conditions	amount in urine
0 h, 5 mg	0.0137
5.859 h, 15 mg	0.646
6.163 h, 5 mg	0.274
12.01 h, 5 mg	0.233
12.04 h, 15 mg	0.568
17.9 h, 15 mg	0.329
18.18 h, 5 mg	0.123
24.08 h, 15 mg	0.292
24.24 h, 5 mg	0.0548
29.94 h, 15 mg	0.214
30.19 h, 5 mg	0.0685
36.12 h, 15 mg	0.136
36.25 h, 5 mg	0.0548
41.98 h, 15 mg	0.138
42.1 h, 5 mg	0.0137
48.05 h, 15 mg	0.101
54.02 h, 15 mg	0.143
